Screening results deposited in PubChem BioAssay by several laboratories.
T cruzi inh: inhibitors of intracellular T. cruzi growth, primary screen, luminescence, NIH3T3 host cells; 1.4% of 300,000 active; T. cruzi beta-gal in NIH3T3, 90 h; inhibition, % (concentration not given with the values);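 active = mean inhibition across valid replicates above about 55%, limit read from the data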;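 also: signal also drops with host cell toxicity which is not excluded here; 0% = plate median of DMSO wells and 100% = zero luminescence signal; higher percent means less beta-gal luminescence so fewer parasites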
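Incubation – ≥90 h infection period, 3 h prior cell attachment · System – NIH/3T3 fibroblasts plus reporter T. cruzi · Doses – compound pinned at 50 nL/well, DMSO · Read-out basis – percent inhibition of parasite-derived β-gal signal · Signal – luminescent β-galactosidase signal after 60 min lysis · Also added – 5000 T. cruzi trypomastigotes/well · Medium – Low-serum DMEM with 2% FBS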
CSC inhib: cancer stem cell viability inhibitors, primary screen, luminescence; cancer stem cell-like cells viability; inhibition, % at 7.5 µM; 1.1% of 300,000 active; AID 2717, 2010; in the data active = inhibition above about 75%; tested in HMLE shEcad cells
Mdm2-MdmX inh: inhibitors of human Mdm2-MdmX association, primary screen, cell-based, luminescence, split luciferase, SaOS-2, uHTS | Protein Mdm4 (Homo sapiens) + E3 ubiquitin-protein ligase Mdm2 (Homo sapiens), … | SaOS-2 split-luciferase Mdm2/MdmX complementation | 3% of 330,000 active | inhibition, % at 8 µM;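 active = inhibition of at least 50% at 8 µM in the primary screen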
Target sequence (O15151 whole entry, looked up): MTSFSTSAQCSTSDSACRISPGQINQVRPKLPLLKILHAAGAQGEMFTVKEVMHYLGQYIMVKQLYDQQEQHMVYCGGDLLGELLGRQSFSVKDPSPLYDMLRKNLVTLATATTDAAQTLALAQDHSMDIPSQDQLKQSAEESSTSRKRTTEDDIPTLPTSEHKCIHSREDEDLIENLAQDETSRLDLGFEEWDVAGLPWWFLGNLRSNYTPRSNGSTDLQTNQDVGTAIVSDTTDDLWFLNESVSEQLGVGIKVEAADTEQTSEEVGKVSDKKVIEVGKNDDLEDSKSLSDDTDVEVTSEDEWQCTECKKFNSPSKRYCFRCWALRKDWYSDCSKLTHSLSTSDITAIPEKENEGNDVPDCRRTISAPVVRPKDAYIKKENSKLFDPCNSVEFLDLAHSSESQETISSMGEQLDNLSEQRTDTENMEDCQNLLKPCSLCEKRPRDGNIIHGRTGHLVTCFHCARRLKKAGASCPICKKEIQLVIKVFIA
Target sequence (Q00987 whole entry, looked up): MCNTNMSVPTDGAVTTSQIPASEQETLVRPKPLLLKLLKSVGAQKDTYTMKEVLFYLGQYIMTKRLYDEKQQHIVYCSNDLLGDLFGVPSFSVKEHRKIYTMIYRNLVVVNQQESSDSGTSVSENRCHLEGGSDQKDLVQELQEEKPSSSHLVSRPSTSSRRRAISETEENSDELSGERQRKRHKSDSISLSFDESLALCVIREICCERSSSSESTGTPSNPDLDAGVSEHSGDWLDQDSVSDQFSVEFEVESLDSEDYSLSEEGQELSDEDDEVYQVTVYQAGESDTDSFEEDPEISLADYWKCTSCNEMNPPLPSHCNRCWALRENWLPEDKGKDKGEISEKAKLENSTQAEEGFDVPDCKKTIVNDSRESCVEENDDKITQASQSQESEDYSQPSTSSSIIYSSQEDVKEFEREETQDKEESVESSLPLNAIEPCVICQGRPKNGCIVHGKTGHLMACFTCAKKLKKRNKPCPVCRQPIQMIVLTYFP
CHOP UPR activ: activators of apoptotic CHOP UPR arm, primary screen, cell-based, CHO-CHOP luciferase reporter, luminescence, uHTS; UPR activation; percent of tunicamycin response over DMSO baseline; activation, % at 10 µM; 0.34% of 330,000 active;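 active = at 10 µM dose, activation of 40% or more, normalized to positive control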;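 also: 100% = tunicamycin at 10 µg/mL and 0% = DMSO alone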
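Dosing – one dose, 10 µM in 0.5% DMSO · System – CHO-CHOP cells, stable luciferase reporter of PERK-eIF2a-CHOP signalling · Input – 500 cells/well · Control set – tunicamycin 10 µg/mL final as positive, DMSO-only wells as negative · Timing – 6 h compound treatment, 37 °C · Measure – % activation vs tunicamycin · Technique – luminescence read with Steady-Glo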
UPR XBP1 act: activators of adaptive XBP1 UPR arm, primary screen, cell-based, CHO-XBP1 luciferase reporter, luminescence, uHTS; IRE1-XBP1 UPR activation; percent of tunicamycin response, DMSO as zero; activation, % at 20 µM; 0.33% of 330,000 active;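 active = versus positive control, 20 µM dose yields 30% or more activation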;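 also: 100% = tunicamycin at 10 µg/mL and 0% = DMSO only wells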
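Material: CHO-XBP1 cells stably carrying IRE1-XBP1-driven luciferase reporter / Amount: 1000 cells per well / Compound: 20 µM, 1% DMSO / Times: 6 h treatment, 37 °C / Detection: luciferase luminescence / Measure: % activation of reporter signal versus tunicamycin and DMSO controls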
Beta apoptosis: inhibitors of cytokine-induced beta cell apoptosis, primary screen, luminescence; INS-1E cytokine-induced death, ATP luminescence, 48 h; percent of positive-control rescue, neutral wells zero; 0.8% of 300,000 active; protection from apoptosis, % (concentration not given with the values);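 active = Every replicate reaches about 75%, or at least half do and their mean reaches it too, limit read from the data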;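 also: 0% = cytokine-treated negative control wells and 100% = positive control rescue; higher means more ATP so stronger rescue from cytokine killing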
Mdm2 MdmX conf: Mdm2-MdmX complex disruptors, retested hits, confirmation, luminescence, single concentration; shares compounds with Mdm2-MdmX inh; Mdm2-MdmX binding, luminescent assay; inhibition, % at 8 µM; 55% of 10,000 active; in the data active = inhibition above about 40%
Full FLuc ctr: full-length luciferase signal inhibition, confirmation, counter-screen for Mdm2/MdmX interaction inhibitor project, cell-based, single concentration, SaOS-2. 77% of 6,200 active. SaOS-2 full-length luciferase counterscreen, luminescence. shares compounds with Mdm2-MdmX inh. inhibition, % at 8 µM;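 active = mean inhibition at 8 µM reaching about 37%, which flags the compound as non-specific, limit read from the data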;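 also: p53-null SaOS-2 cells with luciferase driven by a doxycycline-inducible promoter; compound on cells about two nights before reading with doxycycline added after day one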
Numbers without * were called inactive; ? = inconclusive; · = no result given. A selection: hits, their analogues and other compounds. The true share with any hit is near 5%.

SMILES	T cruzi inh	CSC inhib	Mdm2-MdmX inh	CHOP UPR activ	UPR XBP1 act	Beta apoptosis	Mdm2 MdmX conf	Full FLuc ctr
CC(=O)c1cccc(Nc2ncnc3ccc(Br)cc23)c1	-2	-2	67*	-1	1	8	47*	38*
Clc1ccc2c(c1)C(C1=NCCN1)c1ccccc1CS2 (stereo not drawn)	-6	41	51*	1	1	6	53*	48*
COc1ccc(Cl)cc1NC(=O)c1nnn(CC(=O)Nc2ccc(C)c(C)c2)c1N	-9	-18	53*	-1	-2	·	32	·
CCc1ccc(C(=O)C(C)OC(=O)Cc2n[nH]c(=O)c3ccccc23)cc1 (stereo not drawn)	-9	·	59*	-1	-1	16	74*	58*
CSc1nc2ccccc2cc1/C=C(\C#N)c1cccc(Cl)c1	2	?	57*	-5	1	20	56*	58*
COC(=O)C1CCC(C)(C(=O)Nc2ccccc2)C1(C)C (stereo not drawn)	-16	-7	8	-1	-2	-5	·	·
CCOC(=O)c1sc(=NC(=O)c2ccc(S(=O)(=O)N(C)c3ccccc3)cc2)n(C)c1C	4	-10	63*	2	4	2	21	·
O=C(Cn1c(=S)[nH]c2ncccc2c1=O)NCCc1ccccc1	-7	-7	10	0	1	0	·	·
COc1ccc(/C=N/n2cnc3c([nH]c4ccc(F)cc43)c2=O)cc1CN1CCCC1	37	36	100*	13	14	6	57*	51*
COc1ccccc1C1CC(=O)Nc2cc3c(cc21)OCCO3 (stereo not drawn)	-83	72	55*	-1	8	32	59*	64*
COc1cccc(/C=C/c2ccc3cccc(O)c3n2)c1OC	41	66	70*	26	5	51	-95	·
CC(C)C(=O)c1cn(CC(=O)NCC2CCCO2)c2ccccc12 (stereo not drawn)	-5	-10	7	1	-1	-3	·	·
Cc1ccc(NC(=O)c2ccccc2N(C)S(=O)(=O)c2ccccc2)c(C)c1	0	1	27	0	0	1	·	·
O=C(CSc1nnnn1-c1ccccc1)NCC1(N2CCOCC2)CCCCC1	·	-7	4	0	-2	-5	·	·
Cc1c(CCOC(=O)C23CC4CC(CC(C)(C4)C2)C3)sc[n+]1CC(=O)c1ccccc1	22	-7	54*	0	1	54	26	·
O=[N+]([O-])c1cc(Cl)c(O)c2ncccc12	9	·	51*	0	-2	·	54*	56*
O=C(NCc1ccco1)c1ccc2c(c1)OCCO2	-7	-1	-3	3	-1	0	·	·
CN(C)CCCOc1ccc(C(C)(C)c2ccccc2)cc1	25	44	40	0	4	·	·	·
CCCC(=O)NC(c1ccccc1Cl)c1ccc2cccnc2c1O (stereo not drawn)	52	109*	87*	15	1	99*	89*	53*
Cc1ccc(C(=O)N2CCC3(CC2)Oc2ccc(Cl)cc2C(=O)C32CC(c3cccnc3)=NO2)s1 (stereo not drawn)	1	4	15	1	-1	-8	·	·
CCN1CCN(c2ccc(NC(=O)CCc3c(C)nc4c(-c5ccccc5)c(C)nn4c3C)cc2)CC1	15	54	89*	3	0	·	44*	66*
COC(=O)[C@@H]1C[C@]2(OC(=O)c3ccccc3)C=CC(=O)C[C@@H]2N1C(=O)OCc1ccccc1	36	76*	94*	29	13	1	62*	34
CCc1ccc(C(=O)CCC(=O)Nc2cccc(S(=O)(=O)N3CCCCC3)c2)cc1	·	·	17	2	-1	·	·	·
CC1CCCC(C)N1C(=O)c1ccc(S(=O)(=O)NCc2ccco2)cc1 (stereo not drawn)	3	3	8	0	1	10	·	·
Cc1nn(CC(=O)NCc2cccc3ccccc23)c(=O)c2ccccc12	4	27	85*	2	1	0	48*	64*
SMILES	T cruzi inh	CSC inhib	Mdm2-MdmX inh	CHOP UPR activ	UPR XBP1 act	Beta apoptosis	Mdm2 MdmX conf	Full FLuc ctr
Cc1ccccc1OCCc1c(C)[nH]c(=S)[nH]c1=O	-63	-2	55*	5	10	6	62*	56*
COCCOC(=O)c1[nH]c2c(c1C)C(=O)CC(c1ccccc1)C2 (stereo not drawn)	4	59	62*	1	10	19	60*	73*
COc1ccccc1NC(=S)N1CCC(c2nc3cc(C)c(C)cc3[nH]2)CC1	14	-8	11	0	0	1	·	·
COc1ccccc1CNC(=O)C1CCN(Cc2nc(-c3cccc(Cl)c3)oc2C)CC1	32	-14	20	0	0	9	·	·
CN(c1ccc(F)cc1)S(=O)(=O)c1ccc(Cl)c(C(=O)Nc2ccncc2)c1	20	-15	52*	3	-2	39	28	·
Cc1nnc2n(-c3ccccc3)c(=O)c3c4c(sc3n12)COC(C)(C)C4	-15	-4	24	0	-3	-7	·	·
COc1ccc(NS(=O)(=O)c2cc(NC(=O)c3ccco3)ccc2N2CCCCC2)cc1	21	52	60*	0	-4	12	40	60*
O=C(c1cc(C(=O)NCCc2ccccc2)c(=O)n(CCc2ccccc2)c1)c1cc(Cl)ccc1O	-15	3	74*	7	6	17	54*	61*
CCOC(=O)c1ccccc1NC(=O)c1cn(-c2ccc(C)c(C)c2)c(=O)c2ccccc12	32	7	69*	3	0	8	29	·
O=C(Nc1ccc([N+](=O)[O-])cc1)Nc1ccon1	-9	·	66*	0	9	33	67*	73*
N/C(=N\OC(=O)c1ccc(Cl)c([N+](=O)[O-])c1)c1ccccc1	1	28	65*	15	-2	4	29	·
O=C(Nc1ccccc1N1CCOCC1)c1cc(-c2ccncc2)nc2ccccc12	-1	8	55*	1	4	3	38	82*
Cc1cc(C)c2nc(C(F)(F)F)c(C#N)c(N)c2c1	3	-2	71*	1	-1	-8	86*	55*
